Screening data: PubChem BioAssay, Johns Hopkins Ion Channel Center
RGS4 inh: inhibitors of human RGS4; B-score at 10 µM; 310,000 tested, 0.45% active; P49798; HEK293 M3R/RGS4 inducible, Fluo-4 calcium flux; stronger effect = higher value; triggered by carbachol at its EC20; AID 463165;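 active = B-score, a plate-corrected calcium signal, over three deviations above library mean, with baseline fluorescence within five deviations of library mean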;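 note: RGS4 expression induced by doxycycline in cells with stable M3 receptor; B-score is computed from the integrated fluorescence ratio over baseline after carbachol; higher B-score means a larger calcium signal and so more RGS4 inhibition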
Target sequence (P49798 whole entry, looked up): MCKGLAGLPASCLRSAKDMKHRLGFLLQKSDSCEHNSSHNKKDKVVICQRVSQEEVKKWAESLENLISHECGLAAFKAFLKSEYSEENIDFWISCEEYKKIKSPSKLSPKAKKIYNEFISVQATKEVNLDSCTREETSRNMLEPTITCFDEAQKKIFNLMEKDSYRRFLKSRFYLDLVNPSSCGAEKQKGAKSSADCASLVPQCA
RGS4 act: RGS4 potentiation or activation. HEK293 M3R/inducible RGS4, carbachol calcium flux Fluo4; stronger effect = lower value. B-score at 10 µM. 310,000 tested, 0.92% active;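 active = B-score of the integrated calcium signal more than 4 SD below the library mean, with starting fluorescence not abnormally high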;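 note: negative B-score means reduced calcium response which marks RGS4 activation or potentiation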
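Material: Inducible-RGS4 HEK293 cells carrying M3 receptor; also added: carbachol at ECmax as muscarinic agonist stimulus; incubation: compound preincubation 20 min at room temperature before agonist; signal: Fluo4-AM (2 µM) calcium-flux fluorescence, kinetic read; measure: integrated calcium ratio converted to B score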
MrgX1 PAM: human MrgX1 positive allosteric modulation, primary screen; 310,000 tested, 0.63% active; MrgX1-HEK293, Fluo-4 calcium flux, FDSS; stronger effect = higher value; B-score at 10 µM; Q96LB2;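 active = plate-corrected calcium response at least 3 library SD above typical, normal starting fluorescence, not activating the receptor alone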;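 note: compound read alongside a low EC10 to EC30 dose of BAM8-22 agonist; peak minus trough fluorescence over baseline measured at the second addition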
MrgX1 antag: antagonists of human MrgX1 receptor. Q96LB2. MRGX1-HEK293 calcium flux, Fluo-4, BAM8-22 antagonism; stronger effect = lower value. B-score at 10 µM. 310,000 tested, 1.3% active. AID 588676;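 active = calcium-response B-score plate-corrected more than 3 library SD below zero, starting fluorescence within 5 deviations, no agonist response on first addition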;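 note: peak minus trough fluorescence over baseline after final BAM8-22 challenge near maximal dose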
MrgX1 agonist: activates human MrgX1 receptor signaling; Q96LB2; MrgX1-HEK293 cells, Fluo-4 calcium fluorescence, agonist mode; stronger effect = higher value; B-score at 10 µM; 310,000 tested, 0.44% active; AID 588627;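 active = calcium response B-score plate-corrected fluorescence ratio at least 3 library SD, with starting fluorescence B-score inside 5 SD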
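System – MrgX1-expressing HEK293 cells · Incubation – cells plated overnight, dye loaded 0.5 h 37 °C, 0.5 h room temperature · Technique – kinetic Fluo-4 NW fluorescence of intracellular calcium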
An asterisk follows results filed as active. Compounds with a hit are over-represented: about 3.5% of the library has one in this group of screens.

Cc1cccc(-n2c(N)c(-c3nc4ccccc4n3C)c3nc4ccccc4nc32)c1 was read as RGS4 inh inactive, RGS4 act -7.5*, MrgX1 PAM inactive, MrgX1 antag inactive and MrgX1 agonist inactive.
C[N+]1(CCOC(=O)C2(c3ccccc3)CCCC2)CCCCC1 was read as RGS4 inh inactive, RGS4 act -7.5*, MrgX1 PAM inactive, MrgX1 antag inactive and MrgX1 agonist inactive.
For O=C(N/N=C/c1ccccn1)c1cccc(S(=O)(=O)Nc2ccccc2Cl)c1 the results were RGS4 inh inactive, RGS4 act inactive, MrgX1 PAM 16*, MrgX1 antag inactive and MrgX1 agonist inactive.
For C/C(CC(=O)Nc1ccc(F)cc1F)=N\NC(=O)C(=O)N1CCCCC1 the results were RGS4 inh inactive, RGS4 act inactive, MrgX1 PAM inactive, MrgX1 antag inactive and MrgX1 agonist inactive.
`CCCCn1c(N)c(N(CC(C)C)C(=O)c2ccc(OCC3CCCO3)cc2)c(=O)[nH]c1=O` (centres undefined) gave RGS4 inh inactive, RGS4 act inactive, MrgX1 PAM inactive, MrgX1 antag -6.2* and MrgX1 agonist inactive.
COC(=O)c1ccc(Cn2nc(C)c([N+](=O)[O-])c2C)o1 was read as RGS4 inh inactive, RGS4 act inactive, MrgX1 PAM inactive, MrgX1 antag inactive and MrgX1 agonist inactive.
O=C(O)c1ccc(CNC(=O)c2ccccc2NC(=O)c2ccc([N+](=O)[O-])cc2)cc1 was read as RGS4 inh inactive, RGS4 act inactive, MrgX1 PAM inactive, MrgX1 antag -4.9* and MrgX1 agonist inactive.
For Nc1nnc(SCC(=O)OCC(=O)c2ccccc2Br)s1 the results were RGS4 inh inactive, RGS4 act inactive, MrgX1 PAM inactive, MrgX1 antag inactive and MrgX1 agonist inactive.
For CC(=O)N1CCc2cc(S(=O)(=O)CCC(=O)NCCc3ccc(Cl)cc3)ccc21 the results were RGS4 inh inactive, RGS4 act inactive, MrgX1 PAM inactive, MrgX1 antag inactive and MrgX1 agonist inactive.
`C=CCn1c(-c2ccc(OC)c(OC)c2)n[nH]c1=S` gave RGS4 inh inactive, RGS4 act inactive, MrgX1 PAM inactive, MrgX1 antag inactive and MrgX1 agonist inactive.
`Cc1c(CCOC(=O)c2cc([N+](=O)[O-])cc([N+](=O)[O-])c2)sc[n+]1CC(=O)c1ccccc1` gave RGS4 inh inactive, RGS4 act inactive, MrgX1 PAM inactive, MrgX1 antag inactive and MrgX1 agonist inactive.
CCOC(=O)Nc1nc(C)c(C(=O)c2ccc(Cl)cc2)s1 was read as RGS4 inh inactive, RGS4 act inactive, MrgX1 PAM inactive, MrgX1 antag inactive and MrgX1 agonist inactive.
For Cn1c(=O)c([N+](=O)[O-])c(-n2cnc3ccccc32)c2ccccc21 the results were RGS4 inh inactive, RGS4 act inactive, MrgX1 PAM inactive, MrgX1 antag inactive and MrgX1 agonist 27*.
Screening CC(C)C[C@H](NC(=O)c1nc[nH]c1C(=O)N(C)Cc1ccccc1)C(=O)OCc1ccccc1 returned RGS4 inh inactive, RGS4 act inactive, MrgX1 PAM inactive, MrgX1 antag inactive and MrgX1 agonist inactive.
For COc1cc(/C=C/[N+](=O)[O-])ccc1OC(=O)/C=C/c1ccc(F)cc1 the results were RGS4 inh inactive, RGS4 act inactive, MrgX1 PAM inactive, MrgX1 antag inactive and MrgX1 agonist inactive.
Screening COc1cccc([C@@H]2CC=C(C(=O)O)[C@H](c3ccccc3F)N2S(=O)(=O)c2ccc(C)cc2)c1 returned MrgX1 PAM 8.3*, MrgX1 antag inactive and MrgX1 agonist inactive.
`Nn1c(SCC(=O)Nc2ccc(OC(F)F)cc2)nnc1-c1ccco1` gave RGS4 inh inactive, RGS4 act inactive, MrgX1 PAM inactive, MrgX1 antag inactive and MrgX1 agonist inactive.
`CCN(C(=O)c1ccc(S(=O)(=O)N2CCCCC2)cc1)C1CCS(=O)(=O)C1` (centres undefined) gave RGS4 inh inactive, RGS4 act inactive, MrgX1 PAM inactive, MrgX1 antag inactive and MrgX1 agonist inactive.
Screening OC(CNCCC1C=Nc2ccccc21)Cn1c2ccc(Cl)cc2c2cc(Cl)ccc21 (centres undefined) returned RGS4 inh 7.4*, RGS4 act inactive, MrgX1 PAM inactive, MrgX1 antag inactive and MrgX1 agonist inactive.
